The GI50 is the concentration giving 50% growth inhibition. What is called half-life is how long it takes for the measured level to halve. A higher half-life goes with slow loss. A word on the pIC50: it is the IC50 on a negative log10 scale, so that one unit is a factor of ten. High values mean a low IC50, low ones a high IC50.

One series concerns SK-OV-3. The experiment in a line: Antiproliferative activity against human SKOV3 cells assessed as growth inhibition measured after 48 hrs by MTT assay. As to conditions: SK-OV-3, 48 h. It counts as functional. The gist of the method: (§1)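 Cells seeded at 10,000 or 15,000 per well, incubated overnight at 37 °C, then exposed to serial three-fold dilutions of compound (10 mM DMSO stocks) for 48 h at 37 °C. MTT added for 4 h at 37 °C, absorbance read at 570 and 690 nm. Viability = 100×(T−T0)/(C−T0) versus vehicle. Triplicate wells; GI50 from log concentration versus normalized viability.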

For a further series, the system named is MDA-MB-231. Briefly: Antiproliferative activity against human MDA-MB-231 cells assessed as growth inhibition measured after 48 hrs by MTT assay. It counts as functional. As to conditions: MDA-MB-231, 48 h. The gist of the method: as §1
A general note: Formazan colour is commonly taken as a measure of viable cells.

The nature of series [1]: Antiproliferative activity against human NCI-H232A cells assessed as growth inhibition measured after 48 hrs by MTT assay. It is filed as functional. The gist of the method:
as §1

A further series relates to DU-145. Briefly: Antiproliferative activity against human DU145 cells assessed as growth inhibition measured after 48 hrs by MTT assay. As to conditions: DU-145, 48 h. It is filed as functional. The gist of the method: as §1
Series [2] in a line: Stability of the compound in phosphate buffer assessed as compound remaining after 8 to 78 hrs at pH 7.4 at 37 degC by HPLC. It counts as physicochemical. The gist of the method: (§2)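 Compound (10 µL of 10 mM DMSO stock) added to 10 mL phosphate buffer pH 7.4 containing benzoic acid and DMSO, sealed and held at 37 °C. Samples (20 µL) analysed by reverse-phase C18 HPLC at multiple time points; half-life determined from remaining compound.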

A short description of series [3]: Stability of the compound in phosphate buffer at pH 7.4 at 37 degC by HPLC. It counts as physicochemical. Summed up:
as §2

Series [4] deals with HEK293. The experiment in a line: Inhibition of Pre-mRNA splicing in human HEK293 cells using biotin-labeled Ad2 pre-mRNA by exonjunction complex (EJC) immunoprecipitation assay.
For series [5], the system named is HEK293. Briefly: Inhibition of Pre-mRNA splicing in human HEK293 cells using p32-labeled CDC14-15 pre-mRNA by exonjunction complex (EJC) immunoprecipitation assay. It is filed as functional, cell-based.
The nature of series [6]: Stability of the compound in phosphate buffer at pH 7 at 37 degC by HPLC. It is filed as physicochemical.

pIC50: −log10 of the molar value. Bounds are passed on as bounds.

With `CC(=O)O[C@@H](C)/C=C\C(=O)N[C@@H]1C[C@H](C)[C@H](C/C=C(C)/C=C/[C@H]2O[C@H](CC(=O)O)C[C@@]3(CO3)[C@@H]2O)O[C@@H]1C` [THAILANSTATIN A], the concentration for 50% growth inhibition (GI50) in the series on SK-OV-3 worked out at 2.69 nM; in the series on MDA-MB-231, 2.58 nM; in [1] it was 2.26 nM; with DU-145 it was 1.11 nM. Also, in [2], the Stability worked out at 65%. Further, the half-life in series [3] is > 78 h. This compound also had a pIC50 in the series with HEK293 [4] of 6.19.

With `CC(/C=C/[C@H]1O[C@H](CC(=O)O)C[C@@](O)(CCl)[C@@H]1O)=C\C[C@@H]1O[C@H](C)[C@H](NC(=O)/C=C\[C@H](C)OC(=O)C(C)C)C[C@@H]1C` [THAILANSTATIN C], the GI50 with SK-OV-3 came to 5.57 nM; in the series with MDA-MB-231, 8.82 nM; in [1], 3.67 nM; in the series with DU-145, 2.98 nM. Moreover, in [3], the half-life was 25 h. Besides, the negative-log IC50 (pIC50) with HEK293 [4] is 5.16.

With `CC(=O)O[C@@H](C)/C=C\C(=O)N[C@@H]1C[C@H](C)[C@H](C/C=C(C)/C=C/[C@H]2O[C@](C)(O)C[C@@]3(CO3)[C@@H]2O)O[C@@H]1C`, the 50% growth inhibitory concentration (GI50) in the series on SK-OV-3 was determined as 1.06 nM; in the series with MDA-MB-231, 2.1 nM; in series [1], 1.94 nM; with DU-145 it was 1.05 nM. In the series on HEK293 [5], the inhibition entry was “Dose-dependent effect”. Moreover, the Stability in series [2] came out at 38%. Further, the half-life is 8 h in [3] and 4 h in series [6]. For the same compound, the pIC50 with HEK293 [4] is 6.24.

For `CC(=O)O[C@@H](C)/C=C\C(=O)N[C@@H]1C[C@H](C)[C@H](C/C=C(C)/C=C/[C@H]2O[C@H](CC(=O)O)C[C@@](O)(CCl)[C@@H]2O)O[C@@H]1C` [THAILANSTATIN B], the concentration for 50% growth inhibition (GI50) in the series with SK-OV-3 was 4.94 nM; in the series on MDA-MB-231 it was 6.22 nM; in [1], 2.5 nM; in the series on DU-145 it was 3 nM. The compound further had a half-life in [3] of 19 h. Also, the negative-log IC50 (pIC50) with HEK293 [4] is 5.21.

The values above are taken from ChEMBL document CHEMBL2331206, “Genomics-guided discovery of thailanstatins A, B, and C As pre-mRNA splicing inhibitors and antiproliferative agents from Burkholderia thailandensis MSMB43” (J Nat Prod, 2013).
